Experimental data published in ChEMBL document CHEMBL1153046, “Synthesis and antitumor activity of substituted triazolo[4,3-a]pyrimidin-6-sulfonamide with an incorporated thiazolidinone moiety” (2009).

Legend:
Format in all cases: functional
[1] = tested on: HL-60(TB); test: Growth inhibition of human HL-60(TB) cells after 48 hrs by sulforhodamine B assay; conditions: HL-60, 48 h
In short: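 NCI 60-cell-line panel. Cells were grown in RPMI1640 with 5% fetal calf serum and 2 mM L-glutamine, seeded at a density suited to each line, and preincubated 24 h. Compounds were tested at a minimum of five concentrations at 10-fold dilutions over a 5-log range, with 48 h continuous exposure. Growth was read by sulforhodamine B protein staining, and GI50 was taken from dose-response curves.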

[2] = tested on: HOP-92; test: Growth inhibition of human HOP92 cells after 48 hrs by sulforhodamine B assay; conditions: HOP-92, 48 h
In short: (§1)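 NCI 60-cell-line panel. Cells are grown in RPMI1640 with 5% fetal calf serum and 2 mM L-glutamine, seeded at a density set by growth characteristics, and preincubated 24 h. Compound is tested at a minimum of five concentrations at 10-fold dilution, with 48 h continuous exposure. Viability is read by sulforhodamine B protein assay. GI50, TGI and LC50 come from dose-response curves.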

[3] = tested on: NCI-H23; test: Growth inhibition of human NCI-H23 cells after 48 hrs by sulforhodamine B assay; conditions: NCI-H23, 48 h; in short: as §1
[4] = tested on: NCI-H322M; test: Growth inhibition of human NCI-H322M cells after 48 hrs by sulforhodamine B assay; in short: as §1
[5] = tested on: NCI-H460; test: Growth inhibition of human NCI-H460 cells after 48 hrs by sulforhodamine B assay; conditions: NCI-H460, 48 h; in short: as §1
[6] = tested on: HCC 2998; test: Growth inhibition of human HCC2998 cells after 48 hrs by sulforhodamine B assay; conditions: HCC 2998, 48 h; in short: as §1
[7] = tested on: HCT-116; test: Growth inhibition of human HCT116 cells after 48 hrs by sulforhodamine B assay; conditions: HCT-116, 48 h; in short: as §1
[8] = tested on: HT-29; test: Growth inhibition of human HT-29 cells after 48 hrs by sulforhodamine B assay; conditions: HT-29, 48 h; in short: as §1
[9] = tested on: KM12; test: Growth inhibition of human KM12 cells after 48 hrs by sulforhodamine B assay; conditions: KM12, 48 h; in short: as §1
[10] = tested on: SW-620; test: Growth inhibition of human SW620 cells after 48 hrs by sulforhodamine B assay; conditions: SW-620, 48 h
In short: (§2)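 NCI 60-cell-line panel (nine cancer types), with cells grown in RPMI1640 plus 5% fetal calf serum and 2 mM L-glutamine. Cells are seeded at a density that depends on the line and preincubated 24 h. Compounds are then applied at a minimum of five 10-fold dilutions over a 5-log range with 48 h continuous exposure. Viability is read by SRB protein assay, and GI50 is derived from dose-response curves in units of 10^-5 M.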

[11] = tested on: SF-268; test: Growth inhibition of human SF268 cells after 48 hrs by sulforhodamine B assay; conditions: SF-268, 48 h; for CC50: read-out: LC50 (the source's name); in short: as §1
[12] = tested on: SF-295; test: Growth inhibition of human SF295 cells after 48 hrs by sulforhodamine B assay; conditions: SF-295, 48 h; in short: as §1
[13] = tested on: SNB-19; test: Growth inhibition of human SNB19 cells after 48 hrs by sulforhodamine B assay; conditions: SNB-19, 48 h; in short: as §2
[14] = tested on: SNB-75; test: Growth inhibition of human SNB75 cells after 48 hrs by sulforhodamine B assay; conditions: SNB-75, 48 h; in short: as §2
[15] = tested on: U-251; test: Growth inhibition of human U251 cells after 48 hrs by sulforhodamine B assay; conditions: U-251, 48 h; in short: as §2
[16] = tested on: SK-MEL-5; test: Growth inhibition of human SK-MEL-5 cells after 48 hrs by sulforhodamine B assay; conditions: SK-MEL-5, 48 h; for CC50: read-out: LC50 (the source's name); in short: as §1
[17] = tested on: UACC-257; test: Growth inhibition of human UACC257 cells after 48 hrs by sulforhodamine B assay; conditions: UACC-257, 48 h; in short: as §2
[18] = tested on: UACC-62; test: Growth inhibition of human UACC62 cells after 48 hrs by sulforhodamine B assay; conditions: UACC-62, 48 h; for CC50: read-out: LC50 (the source's name); in short: as §2
[19] = tested on: IGROV-1; test: Growth inhibition of human IGROV1 cells after 48 hrs by sulforhodamine B assay; conditions: IGROV-1, 48 h; in short: as §1
[20] = tested on: OVCAR-4; test: Growth inhibition of human OVCAR4 cells after 48 hrs by sulforhodamine B assay; conditions: OVCAR-4, 48 h; in short: as §1
[21] = tested on: OVCAR-5; test: Growth inhibition of human OVCAR5 cells after 48 hrs by sulforhodamine B assay; conditions: OVCAR-5, 48 h; in short: as §1
[22] = tested on: SK-OV-3; test: Growth inhibition of human SKOV3 cells after 48 hrs by sulforhodamine B assay; conditions: SK-OV-3, 48 h; in short: as §1
[23] = tested on: RXF 393; test: Growth inhibition of human RXF393 cells after 48 hrs by sulforhodamine B assay; conditions: RXF 393, 48 h; for CC50: read-out: LC50 (the source's name); in short: as §1
[24] = tested on: SN12C; test: Growth inhibition of human SN12C cells after 48 hrs by sulforhodamine B assay; in short: as §1
[25] = tested on: TK-10; test: Growth inhibition of human TK10 cells after 48 hrs by sulforhodamine B assay; conditions: TK-10, 48 h; in short: as §2
[26] = tested on: MCF7; test: Antiproliferative activity against human MCF7 cells assessed as cell growth at 100 uM after 48 hrs by alamar blue assay; conditions: MCF7, 48 h, read-out: Activity
In short: (§3)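 NCI three-cell-line primary screen. Cells are seeded and preincubated in microtiter plates. Compound is added at a single 10^-4 M concentration and cultures are incubated 48 h. The end-point is read with alamar blue. Results are given as percent growth relative to untreated control cells.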

[27] = tested on: NCI-H460; test: Antiproliferative activity against human NCI-H460 cells assessed as cell growth at 100 uM after 48 hrs by alamar blue assay; conditions: NCI-H460, 48 h, read-out: Activity; in short: as §3
[28] = tested on: CCRF-CEM; test: Growth inhibition of human CCRF-CEM cells after 48 hrs by sulforhodamine B assay; in short: as §1
[29] = tested on: COLO 205; test: Growth inhibition of human COLO205 cells after 48 hrs by sulforhodamine B assay; conditions: COLO 205, 48 h; in short: as §1

Structure (SMILES): COc1ccc(/C=N/c2nc3[nH]nc(C)n3c(=O)c2S(=O)(=O)NN2C(=O)C(CN3CCN(C)CC3)SC2c2ccc(OC)cc2)cc1 (stereo not drawn)
- GI50 [1]: 28.2 µM
- LC50 [1]: > 100 µM
- TGI [1]: 86.8 µM
- GI50 [2]: 17.8 µM
- LC50 [2]: 74.2 µM
- TGI [2]: 36.4 µM
- GI50 [3]: 20.5 µM
- TGI [3]: 48.1 µM
- GI50 [4]: 21.1 µM
- TGI [4]: 51.1 µM
- GI50 [5]: 16.4 µM
- TGI [5]: 46.7 µM
- GI50 [6]: 8.59 µM
- LC50 [6]: 71.9 µM
- TGI [6]: 22.5 µM
- GI50 [7]: 5.89 µM
- LC50 (concentration killing 50% of cells) [7]: 71.5 µM
- TGI [7]: 47.2 µM
- GI50 [8]: 34.7 µM
- GI50 [9]: 24.8 µM
- GI50 [10]: 30.4 µM
- GI50 [11]: 17.7 µM
- TGI [11]: 42 µM
- CC50 [11]: 99.6 µM
- GI50 [12]: 16.8 µM
- LC50 (concentration killing 50% of cells) [12]: 76.8 µM
- TGI [12]: 35.9 µM
- GI50 [13]: 25.7 µM
- TGI [13]: 72.5 µM
- GI50 [14]: 23.6 µM
- TGI [14]: 51.8 µM
- GI50 [15]: 17.6 µM
- LC50 [15]: > 100 µM
- TGI [15]: 45.2 µM
- GI50 [16]: 19.3 µM
- TGI [16]: 39 µM
- CC50 [16]: 78.5 µM
- GI50 [17]: 21.6 µM
- LC50 [17]: 92.3 µM
- TGI [17]: 44.7 µM
- GI50 [18]: 18.9 µM
- TGI [18]: 38.4 µM
- CC50 [18]: 77.8 µM
- GI50 [19]: 21 µM
- LC50 [19]: 93.9 µM
- TGI [19]: 44.4 µM
- GI50 [20]: 23.3 µM
- LC50 [20]: 96.5 µM
- TGI [20]: 47.4 µM
- GI50 [21]: 24.3 µM
- LC50 (concentration causing 50% net cell kill) [21]: 90.7 µM
- TGI [21]: 47 µM
- GI50 [22]: 27.1 µM
- TGI [22]: 73.3 µM
- GI50 [23]: 10.2 µM
- TGI [23]: 31.1 µM
- CC50 [23]: 95.1 µM
- GI50 [24]: 18.6 µM
- LC50 [24]: 68.9 µM
- TGI [24]: 35.8 µM
- GI50 [25]: 19.4 µM
- LC50 [25]: 82.1 µM
- TGI [25]: 39.9 µM
- growth at 100 µM [26]: 9%
- growth at 100 µM [27]: 0%
- GI50 [28]: 17.2 µM
- TGI [28]: 49.2 µM

Structure (SMILES): COc1ccc(/C=N/c2nc3[nH]nc(C)n3c(=O)c2S(=O)(=O)NN2C(=O)C(CN3CCOCC3)SC2c2cccs2)cc1 (stereo not drawn)
- GI50 [2]: 12.4 µM
- LC50 [2]: > 100 µM
- TGI [2]: > 100 µM
- GI50 [3]: 44.5 µM
- TGI [3]: > 100 µM
- GI50 [4]: 56.9 µM
- TGI [4]: > 100 µM
- GI50 [5]: 5.32 µM
- TGI [5]: > 100 µM
- GI50 [29]: 14.9 µM
- TGI [29]: 12.8 µM
- GI50 [6]: 3.96 µM
- LC50 [6]: 64.8 µM
- TGI [6]: 31.3 µM
- GI50 [7]: 4.72 µM
- LC50 (concentration killing 50% of cells) [7]: > 100 µM
- TGI [7]: 57.4 µM
- GI50 [8]: 19.4 µM
- GI50 [9]: 4.06 µM
- GI50 [10]: 6.11 µM
- GI50 [11]: 18.5 µM
- TGI [11]: > 100 µM
- CC50 [11]: > 100 µM
- GI50 [12]: 4.69 µM
- LC50 (concentration killing 50% of cells) [12]: > 100 µM
- TGI [12]: > 100 µM
- GI50 [13]: 34.5 µM
- TGI [13]: > 100 µM
- GI50 [14]: 35.5 µM
- TGI [14]: > 100 µM
- GI50 [15]: 15.6 µM
- LC50 [15]: > 100 µM
- TGI [15]: > 100 µM
- GI50 [16]: 3.71 µM
- TGI [16]: 24 µM
- CC50 [16]: > 100 µM
- GI50 [17]: 6.77 µM
- LC50 [17]: > 100 µM
- TGI [17]: > 100 µM
- GI50 [18]: 3.7 µM
- TGI [18]: 31.4 µM
- CC50 [18]: > 100 µM
- GI50 [19]: 3.95 µM
- LC50 [19]: > 100 µM
- TGI [19]: 34.8 µM
- GI50 [20]: > 100 µM
- LC50 [20]: > 100 µM
- TGI [20]: > 100 µM
- GI50 [21]: 43.4 µM
- LC50 (concentration causing 50% net cell kill) [21]: > 100 µM
- TGI [21]: > 100 µM
- GI50 [22]: 20.2 µM
- TGI [22]: > 100 µM
- GI50 [23]: 16.6 µM
- TGI [23]: 94.2 µM
- CC50 [23]: > 100 µM
- GI50 [24]: 16.8 µM
- LC50 [24]: > 100 µM
- TGI [24]: 85.7 µM
- GI50 [25]: 20.8 µM
- LC50 [25]: > 100 µM
- TGI [25]: 92 µM
- growth at 100 µM [26]: 24%
- growth at 100 µM [27]: 13%
- GI50 [28]: 6.27 µM
- TGI [28]: > 100 µM
